# From ChEMBL document CHEMBL5653614, “Rescue of fragile X syndrome phenotypes in Fmr1 KO mice by the small-molecule PAK inhibitor FRAX486” (Proc Natl Acad Sci U S A, 2013)
# pIC50: −log10 of the molar value. Activity calls are given as the source filed them. The rule behind the calls is not given here.
# What was measured:
# [1] = system: Mus musculus; experiment: Protective activity in FVB.129P2-Pde6b+ Tyr c-ch/AntJ wild type mouse assessed as decrease in time spent in moving at 20 mg/kg, sc for 5 days and measured for 30 mins by open field assay; assay type: functional, organism-based; conditions: time 5.0 day
# How it was run: (§1)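 Adult male WT and Fmr1 KO mice dosed s.c. at 20 mg/kg or vehicle for 5 d; tested 4–5.5 h after dosing. Single mouse in a novel open field for 30 min, tracked by infrared sensors in 1-min bins; bar-graph values averaged over minutes 18–30. Mice beyond 2 SD in total distance, or immobile for 5 consecutive minutes, were excluded.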
# [2] = system: Mus musculus; experiment: Protective activity in Fmr1 knockout FVB.129P2-Fmr1tm1Cgr/J mouse assessed as decrease in apical dendritic spine density in layer II/III pyramidal neurons segment 10 at 20 mg/kg, sc and measured after 8 hrs by Golgi-Cox technique analysis; assay type: functional, organism-based
# How it was run: (§2)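 Adult male WT and Fmr1 KO FVB mice given 20 mg/kg s.c. or vehicle; brains collected 8 h later and Golgi stained. Apical dendrites of layer II/III pyramidal neurons in temporal cortex, originating 50–100 µm from the soma, were divided into ten 10-µm segments and spines counted. 40–60 neurons from 4–6 mice per group; one-way ANOVA.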
# [3] = system: Mus musculus; experiment: (§3) Anti-seizure activity against 124dB loud auditory stimulus induced Fmr1 FVB.129P2-Pde6b+ Tyr c-ch/AntJ wild type mouse model of audiogenic seizure assessed as decrease in sound-induced death due to respiratory arrest at 20 mg/kg,sc for 8 hrs followed by audiogenic seizure induction by audiogenic seizure assay; assay type: functional, organism-based
# How it was run: (§4)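 Adult male mice (10–17 wk). Single s.c. dose (0, 10, 20 or 30 mg/kg) in 20% (wt/vol) hydroxypropyl-β-cyclodextrin vehicle; AGS induced 8 h later. Mouse acclimated 2 min in a clear acrylic two-chamber box, then exposed to a 124 dB sound. Scored as percentage of animals showing each sequential phase (wild running, seizure, death by respiratory arrest); χ2 test against vehicle.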
# [4] = system: Mus musculus; experiment: Protective activity in Fmr1 knockout FVB.129P2-Fmr1tm1Cgr/J mouse assessed as decrease in apical dendritic spine density in layer II/III pyramidal neurons segment 1 at 20 mg/kg, sc and measured after 8 hrs by Golgi-Cox technique analysis; assay type: functional, organism-based; how it was run: as §2
# [5] = system: Mus musculus; experiment: Protective activity in Fmr1 knockout FVB.129P2-Fmr1tm1Cgr/J mouse assessed as change in basal dendritic spine density in cortical neuron at 20 mg/kg, sc and measured after 8 hrs by Golgi-Cox technique analysis; assay type: functional, organism-based; conditions: Cortical neurone
# [6] = system: Mus musculus; experiment: Protective activity in FVB.129P2-Pde6b+ Tyr c-ch/AntJ wild type mouse assessed as increase in testicular weight at 20 mg/kg, sc for 21 days; assay type: functional, organism-based; conditions: time 21.0 day
# [7] = biological target: Serine/threonine-protein kinase PAK 4 (Homo sapiens, UniProt O96013); experiment: Inhibition of PAK4 (unknown origin) by Z'-LYTE functional assay
# Sequence of Serine/threonine-protein kinase PAK 4 (O96013 whole entry, canonical isoform): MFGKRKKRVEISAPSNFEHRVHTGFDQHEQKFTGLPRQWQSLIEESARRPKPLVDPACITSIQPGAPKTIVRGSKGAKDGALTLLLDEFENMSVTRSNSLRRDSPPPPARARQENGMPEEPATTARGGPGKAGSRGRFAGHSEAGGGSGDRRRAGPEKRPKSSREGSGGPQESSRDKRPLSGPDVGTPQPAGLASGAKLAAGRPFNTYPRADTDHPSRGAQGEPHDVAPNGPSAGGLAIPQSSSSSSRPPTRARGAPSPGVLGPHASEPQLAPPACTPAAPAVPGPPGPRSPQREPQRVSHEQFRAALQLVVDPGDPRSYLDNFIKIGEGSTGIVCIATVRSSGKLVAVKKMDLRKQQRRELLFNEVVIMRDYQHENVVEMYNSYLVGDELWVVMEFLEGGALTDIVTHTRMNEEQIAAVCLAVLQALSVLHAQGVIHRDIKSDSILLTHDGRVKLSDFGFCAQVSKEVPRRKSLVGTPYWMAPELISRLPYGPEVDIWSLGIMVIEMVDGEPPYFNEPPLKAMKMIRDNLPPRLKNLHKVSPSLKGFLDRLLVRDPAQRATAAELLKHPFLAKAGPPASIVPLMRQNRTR
# How it was run: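 Full-length PAK isoforms phosphorylating an optimized peptide substrate in a Z-LYTE biochemical kinase assay, 10-point inhibitor titration. Duplicates (n = 2, mean ± SEM) plotted semilog; IC50 from a variable-slope sigmoidal dose–response fit.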
# [8] = system: Mus musculus; experiment: Protective activity in Fmr1 knockout FVB.129P2-Fmr1tm1Cgr/J mouse model of Fragile X syndrome assessed as decrease in time spent in moving at 20 mg/kg, sc for 5 days and measured for 30 mins by open field assay; assay type: functional, organism-based; conditions: time 5.0 day; how it was run: as §1
# [9] = system: Mus musculus; experiment: Protective activity in Fmr1 FVB.129P2-Pde6b+ Tyr c-ch/AntJ wild type mouse assessed as change in basal dendritic spine density in cortical neuron at 20 mg/kg, sc and measured after 8 hrs by Golgi-Cox technique analysis; assay type: functional, organism-based; conditions: Cortical neurone
# [10] = system: Mus musculus; experiment: Protective activity in Fmr1 knockout FVB.129P2-Fmr1tm1Cgr/J mouse assessed as decrease in apical dendritic spine density in layer II/III pyramidal neurons segment 5 at 20 mg/kg, sc and measured after 8 hrs by Golgi-Cox technique analysis; assay type: functional, organism-based; how it was run: as §2
# [11] = system: Mus musculus; experiment: Protective activity in Fmr1 knockout FVB.129P2-Fmr1tm1Cgr/J mouse assessed as decrease in apical dendritic spine density in layer II/III pyramidal neurons segment 4 at 20 mg/kg, sc and measured after 8 hrs by Golgi-Cox technique analysis; assay type: functional, organism-based; how it was run: as §2
# [12] = system: Mus musculus; experiment: Protective activity in Fmr1 knockout FVB.129P2-Fmr1tm1Cgr/J mouse assessed as decrease in apical dendritic spine density in layer II/III pyramidal neurons segment 2 at 20 mg/kg, sc and measured after 8 hrs by Golgi-Cox technique analysis; assay type: functional, organism-based; how it was run: as §2
# [13] = Drug concentration in FVB.129P2 mouse brain at 20 mg/kg,sc and measured from 8 to 18 hrs by LC-MS/MS analysis; assay type: ADME, organism-based; conditions: in vivo, time 8-18 hrs
# How it was run: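 WT FVB.129P2 mice got one s.c. injection of 20 mg/kg (2 mg/mL in 20% hydroxypropyl-β-cyclodextrin). Blood and forebrain were collected at time points from 15 min to 24 h. Forebrain was weighed, snap-frozen and homogenized in 2 volumes of cold PBS. Drug quantified by LC-MS/MS. n = 2–3, mean ± SEM.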
# [14] = system: Mus musculus; experiment: Anti-seizure activity against 124dB loud auditory stimulus induced Fmr1 knockout FVB.129P2-Fmr1tm1Cgr/J mouse model of audiogenic seizure assessed as decrease in sound-induced seizure at 20 mg/kg,sc and measured after 5 days by audiogenic seizure assay (Rvb=100%); assay type: functional; set-up: scale not given: the % may be the effect or the level left; conditions: time 5 day
# How it was run: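 Fmr1 KO mice received one s.c. dose of vehicle or 20 mg/kg in hydroxypropyl-β-cyclodextrin; the AGS assay (124 dB stimulus after 2 min acclimation) was run 5 d later. Seizure incidence recorded.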
# [15] = system: Mus musculus; experiment: as §3, with “knockout FVB.129P2-Fmr1tm1Cgr/J” for “FVB.129P2-Pde6b+ Tyr c-ch/AntJ wild type”, “10 to 30” for “20”; assay type: functional, organism-based; conditions: dose 10-30 mg/kg; how it was run: as §4
# [16] = system: Mus musculus; experiment: Protective activity in Fmr1 knockout FVB.129P2-Fmr1tm1Cgr/J mouse model of Fragile X syndrome assessed as increase in testicular weight at 20 mg/kg, sc for 21 days; assay type: functional, organism-based; conditions: time 21.0 day
# [17] = system: Mus musculus; experiment: Protective activity in FVB.129P2-Pde6b+ Tyr c-ch/AntJ wild type mouse assessed as balance on accelerating rotarod at 20 mg/kg, sc and measured for 4 to 5.25 hrs by rotarod test; assay type: functional, organism-based; conditions: time 4-5.25 hrs
# How it was run: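 Adult male WT and Fmr1 KO mice tested 4–5.5 h after s.c. 20 mg/kg or vehicle. Latency to fall or jump off the rotating cylinder recorded (max 3 min). Three trials per mouse, 30–40 min apart; per-mouse average latency compared.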
structure (smiles),measurement,setting,value
CCn1c(=O)c(-c2ccc(Cl)cc2Cl)cc2cnc(Nc3ccc(N4CCNCC4)c(F)c3)nc21,Activity,[1],Active
same,Activity,[2],inactive
same,Activity,[3],inactive
same,Activity,[4],inactive
same,Activity,[5],inactive
same,Activity,[6],inactive
same,pIC50,[7],6.11
same,Activity,[8],Active
same,Activity,[9],inactive
same,Activity,[10],inactive
same,Activity,[11],Active
same,Activity,[12],inactive
same,Ct,[13],951 ng/g
same,Activity,[14],100%
same,Activity,[15],Dose-Dependent Effect
same,Activity,[16],inactive
same,Activity,[17],inactive
